Measured values from ChEMBL document CHEMBL3526127, “Absorption, elimination, and metabolism of CS-1036, a novel α-amylase inhibitor in rats and monkeys, and the relationship between gastrointestinal distribution and suppression of glucose absorption” (Drug Metab Dispos, 2013).
One block for each compound: values may come before it.

How the values were obtained:
[1] = Cmax in F344 rat at 0.3 mg/kg, po administered as single dose by LC-MS/MS method; format: ADME, organism-based; parameters: dose 0.3 mg/kg, route oral; conditions: in vivo
How it was run: (§1)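 Fasted male F344 rats (146–185 g) and cynomolgus monkeys (3.48–4.29 kg), n = 4 each, received a single oral dose; monkeys had 2-week washouts. Plasma sampled up to 48 h, stored at […], assayed by LC-MS/MS with a deuterated internal standard. Cmax taken from observed data by noncompartmental analysis; mean ± S.D. (n = 3 or 4).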

[2] = AUC (0 to infinity) in cynomolgus monkey at 10 mg/kg, po administered as single dose by LC-MS/MS method; format: ADME, organism-based, Macaca fascicularis; parameters: time infinity, dose 10 mg/kg, route oral; conditions: plasma
How it was run: (§2)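 Fasted male F344 rats (146–185 g) or male cynomolgus monkeys (3.48–4.29 kg), n = 4 per dose, given single iv or oral dose of 0.3, 1.0, 3.0 or 10.0 mg/kg; monkeys dosed with 2-week washouts. Blood sampled to 48 h; plasma stored frozen. LC-MS/MS with deuterated internal standard. Noncompartmental analysis: AUClast by trapezoidal rule; AUC0–inf = AUClast + Ctz/terminal rate constant; mean ± S.D.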

[3] = Oral bioavailability in F344 rat at 0.3 mg/kg administered as single dose by LC-MS/MS method; format: ADME, organism-based; conditions: in vivo
How it was run: (§3)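 Male F344 rats (146–185 g) and male cynomolgus monkeys (3.48–4.29 kg), n = 4 each, fasted overnight, received single iv or oral doses of 0.3, 1.0, 3.0 or 10.0 mg/kg. Monkeys had 2-week washouts between doses. Plasma was sampled to 48 h and assayed by LC-MS/MS with deuterated internal standard. Noncompartmental analysis: tmax observed; t1/2 by regression on ≥3 terminal log points; Vss = dose·AUMC/(AUC0–inf)²; Foral = oral/iv AUC0–inf at the same dose.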

[4] = Cmax in F344 rat at 1 mg/kg, po administered as single dose by LC-MS/MS method; format: ADME, organism-based; parameters: dose 1 mg/kg, route oral; conditions: in vivo; how it was run: as §1
[5] = Volume of distribution at steady state in cynomolgus monkey at 0.3 mg/kg, iv administered as single dose by LC-MS/MS method; format: ADME, organism-based, Macaca fascicularis; parameters: dose 0.3 mg/kg, route intravenous; conditions: in vivo, read-out: Vdss; how it was run: as §3
[6] = AUC (0 to infinity) in F344 rat at 3 mg/kg, iv administered as single dose by LC-MS/MS method; format: ADME, organism-based; parameters: time infinity, dose 3 mg/kg, route intravenous; conditions: plasma; how it was run: as §2
[7] = Half life in F344 rat at 3 mg/kg, po administered as single dose by LC-MS/MS method; format: ADME, organism-based; parameters: dose 3 mg/kg, route oral; conditions: in vivo; how it was run: as §3
[8] = Drug metabolism in rat intestinal […] S9 fractions at 0.42 uCi/ml assessed as metabolite formation in presence of NADPH after 1 hr at 37 degC by LC-MS/MS method; format: ADME, subcellular; conditions: s9, 1 h
[9] = Ratio of drug level in blood to plasma in human after 5 mins; format: ADME
Cynomolgus monkey = assay: Total drug excretion in cynomolgus monkey at 3 mg/kg, iv administered as single dose after 0 to 48 hrs by scintillation counting method; format: ADME, organism-based, Macaca fascicularis; parameters: dose 3 mg/kg, route intravenous; conditions: in vivo
How it was run: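 Fasted male cynomolgus monkeys (n = 4) were dosed with 14C-labelled drug at 3 mg/kg, iv via saphenous vein (191 µCi/kg) or orally by stomach catheter (156.5 µCi/kg). Urine, feces and cage-wash water were collected to 336 h. Radioactivity was measured by liquid scintillation counting, with feces homogenized in water, and expressed as % of dose.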

[10] = Drug excretion in cynomolgus monkey feces at 3 mg/kg, iv administered as single dose after 0 to 48 hrs by scintillation counting method; format: ADME, organism-based, Macaca fascicularis; parameters: dose 3 mg/kg, route intravenous; conditions: in vivo
How it was run: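 Fasted cynomolgus monkeys (n = 4) received [14C]-labelled drug at 3 mg/kg, iv via saphenous vein (191 µCi/kg) or orally by stomach catheter (156.5 µCi/kg). Urine, feces and water cage-wash were collected to 336 h. Samples were counted by liquid scintillation; feces were homogenized in 4-fold water. Results are % of dose, mean ± S.D.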

[11] = Drug metabolism in F344 rat feces assessed as N-acetylated 1,4-dideoxy-1,4-imino-D-arabinitol formation by LC-MS/MS method; format: ADME, tissue-based
[12] = Drug metabolism in F344 rat urine assessed as 1,4-dideoxy-1,4-imino-D-arabinitol formation by LC-MS/MS method; format: ADME, tissue-based
[13] = Drug excretion in F344 rat feces at 1 mg/kg, po administered as single dose after 0 to 48 hrs by scintillation counting method; format: ADME, organism-based; parameters: dose 1 mg/kg, route oral; conditions: in vivo
How it was run: (§4)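 Fasted F344 rats (152–156 g iv via tail vein; 154–159 g oral; n = 4) received [14C]-labelled drug at 1 mg/kg (41.9 µCi/kg). Animals were kept in metabolic cages; urine and feces were collected to 168 h, and expired CO2 was trapped in 2-aminoethanol/2-methoxyethanol (1:1) to 48 h. Samples were counted by liquid scintillation (feces homogenized). Results are % of dose, mean ± S.D.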

[14] = Drug excretion in F344 rat urine at 1 mg/kg, po administered as single dose after 24 hrs by scintillation counting method; format: ADME, organism-based; parameters: dose 1 mg/kg, route oral; conditions: in vivo
How it was run: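 [14C]-labelled drug (1 mg/kg, 42.2 µCi/kg) was given orally to fasted F344 rats (164–168 g, n = 3). Urine and feces were collected to 24 h; feces were homogenized in 9 volumes of water, combusted and counted. Parent fraction came from the excreted radioactivity times the radio-HPLC (HILIC) peak-area ratio; mean ± S.D.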

[15] = Drug metabolism in anaerobic culture broth of F344 rat cecal content assessed as 1,4-dideoxy-1,4-imino-D-arabinitol formation at 63.5 uCi/ml after 24 hrs at 35 degC by LC-MS/MS method; format: ADME
[16] = Drug distribution in F344 rat cecum at 1 mg/kg, po administered as single dose after 4 hrs by scintillation counting method; format: ADME, organism-based, Caecum; parameters: dose 1 mg/kg, route oral; conditions: in vivo
How it was run: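 [14C]-labelled drug (1 mg/kg, 42.4 µCi/kg) was given orally to fasted F344 rats (148–168 g, n = 3). Contents of stomach, duodenum+jejunum, ileum and cecum were washed out with water at 0.5–8 h, homogenized, solubilized and counted by liquid scintillation. Results are % of dose, mean ± S.D.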

[17] = Drug excretion in F344 rat expired air at 1 mg/kg, po administered as single dose after 0 to 48 hrs by scintillation counting method; format: ADME, organism-based; parameters: dose 1 mg/kg, route oral; conditions: in vivo; how it was run: as §4
[18] = Drug metabolism in monkey intestinal S9 fractions at 0.42 uCi/ml assessed as metabolite formation in presence of NADPH after 1 hr at 37 degC by LC-MS/MS method; conditions: cynomolgus monkey, s9, 1 h
[19] = Drug excretion in cynomolgus monkey urine at 3 mg/kg, iv administered as single dose after 0 to 336 hrs by scintillation counting method; format: ADME, organism-based, Macaca fascicularis; parameters: dose 3 mg/kg, route intravenous; conditions: in vivo
[20] = Drug metabolism in rat liver S9 fractions at 0.42 uCi/ml assessed as metabolite formation in presence of NADPH after 1 hr at 37 degC by LC-MS/MS method; format: ADME, subcellular, Liver S9 fraction; conditions: s9, 1 h
[21] = Drug excretion in F344 rat urine at 1 mg/kg, iv administered as single dose after 0 to 168 hrs by scintillation counting method; format: ADME, organism-based; parameters: dose 1 mg/kg, route intravenous; conditions: in vivo; how it was run: as §4

Cmax [1]: 16.2 ng/mL | AUC(0-inf) [2]: 894 ng·h/mL | bioavailability [3]: 2.44% | Cmax [4]: 45.5 ng/mL | Vd [5]: 0.233 L/kg | AUC(0-inf) [6]: 18800 ng·h/mL | half-life [7]: 4.16 h
SMILES: C[C@H]1O[C@@H](O[C@H]2[C@H](O)[C@@H](O)[C@@H](O[C@H]3[C@H](O)CN[C@@H]3CO)O[C@@H]2CO)[C@H](O)[C@@H](O)[C@@H]1O

Drug metabolism [8]: metabolite_not_detected | blood plasma ratio at 5 min [9]: 0.521 | Drug excretion (Cynomolgus monkey): 94.29% | Drug excretion [10]: 0.46% | Drug metabolism [11]: metabolite_detected | Drug metabolism [12]: metabolite_detected | Drug excretion [13]: 77.59% | Drug excretion [14]: 1.4% | Drug metabolism [15]: metabolite_detected | Drug uptake [16]: 49.4% | Drug excretion [17]: 2.34% | Drug metabolism [18]: metabolite_not_detected | Drug excretion [19]: 81.13% | Drug metabolism [20]: metabolite_not_detected | Drug excretion [21]: 77.21%
SMILES: C[C@H]1O[C@@H](O[C@H]2[C@H](O)[C@@H](O)[C@@H](O[14C@H]3[14C@H](O)[14CH2]N[14C@@H]3[14CH2]O)O[C@@H]2CO)[C@H](O)[C@@H](O)[C@@H]1O
